Results: ChEMBL document CHEMBL4196054, “Facile synthesis of 1,2-dione-containing abietane analogues for the generation of human carboxylesterase inhibitors” (Eur J Med Chem, 2018)

How the values were obtained:
[1] = Inhibition of human intestinal carboxylesterase using o-nitrophenyl acetate as substrate
Method in brief: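 Purified human intestinal CE (hiCE), chromatographically pure. Read in 96-well format with 3mM o-nitrophenyl acetate in 50mM Hepes, pH7.4. Inhibitors were added in DMSO and the reaction was started by adding enzyme. At least 8 inhibitor concentrations were run in triplicate against DMSO-only controls. Data were fitted to a multifactorial equation, the best model was chosen by Akaike's information criteria, and Ki was taken from the curve fits.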

[2] = molecular target: Acetylcholinesterase (Homo sapiens) (UniProt P22303); assay: Inhibition of human AChE using acetylthiocholine as substrate at 5 uM by spectrophotometric analysis
Method in brief: (§1)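 Run like the carboxylesterase assay in 50mM Hepes pH7.4 with DMSO-dissolved inhibitor, reaction started by enzyme addition. Substrate is acetylthiocholine (AChE) or butyrylthiocholine (BChE). Inhibitor tested at a single 5µM concentration.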

[3] = molecular target: Cholinesterase (Homo sapiens) (UniProt P06276); assay: Inhibition of human BChE using butyrylthiocholine as substrate at 5 uM by spectrophotometric analysis; method in brief: as §1
Homo sapiens [4] = organism: Homo sapiens; assay: Selectivity index, ratio of Ki for human liver carboxylesterase 1 to Ki for human intestinal carboxylesterase
Liver carboxylesterase 1 = molecular target: T1, Liver carboxylesterase 1 (Homo sapiens, UniProt P23141); assay: Inhibition of human liver carboxylesterase 1 using o-nitrophenyl acetate as substrate
T1 sequence (P23141 whole entry): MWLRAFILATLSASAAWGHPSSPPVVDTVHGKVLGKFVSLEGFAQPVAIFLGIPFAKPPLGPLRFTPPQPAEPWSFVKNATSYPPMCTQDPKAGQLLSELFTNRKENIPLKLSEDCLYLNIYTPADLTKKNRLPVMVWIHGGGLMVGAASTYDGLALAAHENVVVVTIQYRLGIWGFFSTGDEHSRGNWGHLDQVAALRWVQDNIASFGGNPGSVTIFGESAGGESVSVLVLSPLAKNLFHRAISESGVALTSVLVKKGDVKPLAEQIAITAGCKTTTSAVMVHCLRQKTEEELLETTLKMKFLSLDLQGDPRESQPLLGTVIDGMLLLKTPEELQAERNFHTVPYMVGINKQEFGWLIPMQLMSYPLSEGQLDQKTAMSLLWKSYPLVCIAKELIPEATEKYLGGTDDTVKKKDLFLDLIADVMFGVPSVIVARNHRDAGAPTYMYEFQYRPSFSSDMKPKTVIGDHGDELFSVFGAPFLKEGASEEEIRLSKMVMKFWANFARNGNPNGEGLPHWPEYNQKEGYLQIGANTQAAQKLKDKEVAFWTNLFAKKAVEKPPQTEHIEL
Method in brief: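 Chromatographically pure human hCE1 in 50mM Hepes pH7.4 with 3mM o-nitrophenyl acetate. Inhibitor in DMSO, at least 8 concentrations, triplicates, compared against DMSO-only controls. Reaction started by enzyme addition. Data fitted to a multifactorial equation, the best inhibition model chosen by Akaike's information criterion, and Ki taken from the curve fits.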

Homo sapiens [5] = organism: Homo sapiens; assay: Potency index, ratio of miltirone Ki to compound Ki for inhibition of human intestinal carboxylesterase
[6] = molecular target: T2, liver carboxylesterase 1 (CES1) (Homo sapiens, UniProt P23141); assay: Potency index, ratio of miltirone Ki to compound Ki for inhibition of human liver carboxylesterase 1; settings: read-out: Ratio Ki
T2 sequence (P23141 whole entry): T1 sequence (P23141 whole entry)

Cholinesterase (Homo sapiens), sequence (P06276 whole entry): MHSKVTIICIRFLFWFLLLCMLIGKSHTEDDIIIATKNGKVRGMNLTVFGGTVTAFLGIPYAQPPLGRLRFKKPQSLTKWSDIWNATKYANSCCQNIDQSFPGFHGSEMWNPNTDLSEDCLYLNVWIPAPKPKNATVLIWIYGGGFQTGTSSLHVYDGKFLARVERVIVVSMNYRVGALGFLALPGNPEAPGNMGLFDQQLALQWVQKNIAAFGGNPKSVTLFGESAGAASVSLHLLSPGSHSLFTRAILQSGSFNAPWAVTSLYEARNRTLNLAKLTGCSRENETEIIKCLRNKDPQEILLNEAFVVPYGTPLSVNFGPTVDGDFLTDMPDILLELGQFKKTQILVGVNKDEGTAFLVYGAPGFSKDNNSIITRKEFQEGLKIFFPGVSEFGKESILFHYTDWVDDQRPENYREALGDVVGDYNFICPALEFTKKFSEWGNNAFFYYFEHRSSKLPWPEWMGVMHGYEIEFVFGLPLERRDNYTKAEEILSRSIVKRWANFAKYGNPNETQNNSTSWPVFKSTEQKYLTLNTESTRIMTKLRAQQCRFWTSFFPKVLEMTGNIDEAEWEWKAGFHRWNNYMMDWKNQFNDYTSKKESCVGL
Acetylcholinesterase (Homo sapiens), sequence (P22303 whole entry): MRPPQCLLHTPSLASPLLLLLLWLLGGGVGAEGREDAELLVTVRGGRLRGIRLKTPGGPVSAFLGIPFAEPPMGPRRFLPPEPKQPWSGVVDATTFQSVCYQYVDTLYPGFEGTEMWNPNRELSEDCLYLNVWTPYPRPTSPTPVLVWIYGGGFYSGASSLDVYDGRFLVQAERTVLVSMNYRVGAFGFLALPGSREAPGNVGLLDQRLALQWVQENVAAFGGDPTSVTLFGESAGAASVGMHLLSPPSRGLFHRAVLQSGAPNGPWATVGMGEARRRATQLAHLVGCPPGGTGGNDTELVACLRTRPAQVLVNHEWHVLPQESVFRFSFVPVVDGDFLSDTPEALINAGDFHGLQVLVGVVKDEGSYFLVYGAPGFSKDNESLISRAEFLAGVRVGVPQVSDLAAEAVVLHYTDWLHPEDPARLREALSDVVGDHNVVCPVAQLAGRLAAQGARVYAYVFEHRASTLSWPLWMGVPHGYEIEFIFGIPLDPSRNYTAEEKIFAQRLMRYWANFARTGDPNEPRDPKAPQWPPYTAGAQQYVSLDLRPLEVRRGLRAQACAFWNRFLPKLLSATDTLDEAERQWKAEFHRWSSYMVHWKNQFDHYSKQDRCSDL

With `CC1=Cc2ccc3c(c2C(=O)C1=O)CCCC3` the Ki [1] was 423 nM, the inhibition [2] was 5% and the inhibition [3] was 4%. For the same compound, the Ratio Ki (Homo sapiens [4]) was 2.9 and the Ki (Liver carboxylesterase 1) was 1220 nM.
Work on `CC(C)C1=Cc2ccc3c(c2C(=O)C1=O)CC(C)(C)CC3` yielded a Ki [1] of 31.2 nM, an inhibition [2] of 20% and an inhibition [3] of 4%. The Ratio Ki (Homo sapiens [4]) was 60 and the Ki (Liver carboxylesterase 1) was 1870 nM.
In the case of `CC1=Cc2ccc3c(c2C(=O)C1=O)CCOC3`, the Ki [1] is reported as at least 10000 nM, the inhibition [2] is reported as 27% and the inhibition [3] is reported as 0%. It also gave a Ki (Liver carboxylesterase 1) of at least 10000 nM.
In the case of `CC1(C)CCc2ccc3c(c2C1)C(=O)C(=O)C(F)=C3`, the Ki [1] is reported as 14.6 nM, the Ratio Ki (Homo sapiens [5]) is reported as 3 and the inhibition [2] is reported as 3%. For the same compound, the inhibition [3] was 23%, the Ratio Ki (Homo sapiens [4]) was 2.9 and the Ki (Liver carboxylesterase 1) was 42 nM.
For `CC1(C)CCc2ccc3c(c2C1)C(=O)C(=O)C(F)=C3F`, the Ki [1] was 43.3 nM, the inhibition [2] was 4% and the inhibition [3] was 1%. The Ratio Ki (Homo sapiens [4]) was 2.3 and the Ki (Liver carboxylesterase 1) was 102 nM.
With `O=C1C=Cc2ccc3ccccc3c2C1=O` the Ki [1] was at least 10000 nM, the inhibition [2] was 16% and the inhibition [3] was 13%. The Ratio Ki (Homo sapiens [4]) was under 0.06 and the Ki (Liver carboxylesterase 1) was 942 nM.
`COC1=Cc2ccc3c(c2C(=O)C1=O)CC(C)(C)CC3` gave a Ki [1] of 159 nM, an inhibition [2] of 2% and an inhibition [3] of 1%. The Ratio Ki (Homo sapiens [4]) was 0.3 and the Ki (Liver carboxylesterase 1) was 42.5 nM.
For `CC1=Cc2ccc3c(c2C(=O)C1=O)CC(C)(C)CC3`, the Ki [1] was 87.9 nM, the inhibition [2] was 0% and the inhibition [3] was 1%. For the same compound, the Ratio Ki (Homo sapiens [4]) was 27.6 and the Ki (Liver carboxylesterase 1) was 2420 nM.
`CC(C)C1=Cc2ccc3c(c2C(=O)C1=O)CCC(C)(C)C3` showed a Ki [1] of 70.7 nM, an inhibition [2] of 30% and an inhibition [3] of 3%. It also gave a Ratio Ki (Homo sapiens [4]) of 59.5 and a Ki (Liver carboxylesterase 1) of 4200 nM.
Work on `CC(C)C1=Cc2ccc3c(c2C(=O)C1=O)CCCC3` yielded a Ki [1] of 111 nM, an inhibition [2] of 16% and an inhibition [3] of 1%. The Ki (Liver carboxylesterase 1) was 1050 nM.
For `CC1(C)CCc2ccc3c(c2C1)C(=O)C(=O)C=C3F`, the Ki [1] was 386 nM, the selectivity ratio [6] was 175 and the inhibition [2] was 10%. The inhibition [3] was 15%, the Ratio Ki (Homo sapiens [4]) was 0.04 and the Ki (Liver carboxylesterase 1) was 14.4 nM.
Compound `CC1=Cc2ccc3c(c2C(=O)C1=O)CCC(C)(C)C3` has a Ki [1] of 182 nM, an inhibition [2] of 1% and an inhibition [3] of 2%. The Ratio Ki (Homo sapiens [4]) was 2.7 and the Ki (Liver carboxylesterase 1) was 495 nM.
In the case of `CC1(C)CCc2ccc3c(c2C1)C(=O)C(=O)C=C3`, the Ki [1] is reported as 341 nM, the inhibition [2] is reported as 2% and the inhibition [3] is reported as 13%. For the same compound, the Ratio Ki (Homo sapiens [4]) was 0.09 and the Ki (Liver carboxylesterase 1) was 31.9 nM.
In the case of `O=C1C=C(F)c2ccc3c(c2C1=O)CCCC3`, the Ki [1] is reported as 171 nM, the inhibition [2] is reported as 4% and the inhibition [3] is reported as 33%. For the same compound, the Ratio Ki (Homo sapiens [4]) was 0.15 and the Ki (Liver carboxylesterase 1) was 25.9 nM.
For `O=C1C(=O)c2c(ccc3ccccc23)C=C1F`, the Ki [1] was 51.3 nM, the inhibition [2] was 8% and the inhibition [3] was 3%. The Ratio Ki (Homo sapiens [4]) was 0.48 and the Ki (Liver carboxylesterase 1) was 48.7 nM.
Compound `O=C1C(=O)c2c(ccc3c2CCCC3)C=C1F` has a Ki [1] of 112 nM, a selectivity ratio [6] of 210 and an inhibition [2] of 16%. The inhibition [3] was 62%, the Ratio Ki (Homo sapiens [4]) was 0.11 and the Ki (Liver carboxylesterase 1) was 12.2 nM.
`CC1=CC(=O)C(=O)c2c1ccc1c2CCCC1` showed a Ki [1] of at least 10000 nM, an inhibition [2] of 13% and an inhibition [3] of 30%. The Ki (Liver carboxylesterase 1) was 25.1 nM.
`CC(C)C1=Cc2ccc3c(c2C(=O)C1=O)CCCC3(C)C` [MILTIRONE] gave an inhibition [2] of 22% and an inhibition [3] of 6%.
In the case of `O=C1C=Cc2ccc3c(c2C1=O)CCCC3`, the Ki [1] is reported as 2180 nM, the inhibition [2] is reported as 0% and the inhibition [3] is reported as 54%. The Ratio Ki (Homo sapiens [4]) was 0.06 and the Ki (Liver carboxylesterase 1) was 131 nM.
